Source: PubChem BioAssay
Most compounds without a hit are left out; they make up all but 1.8% or so of the library.
M5 antag: human M5 muscarinic receptor antagonists, primary screen, CHO cells, Fluo-8 calcium fluorescence; AID 624040, 2012; Muscarinic acetylcholine receptor M5 (Homo sapiens), P08912; 0.59% of 360,000 active; inhibition, % at 3 µM; CHO-hM5 cells, ACh EC80;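 active means inhibition above a per-plate cutoff, the mean of that plate's test compounds plus 3 SD, cut at about 27% in these data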;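 further: 0% = acetylcholine EC80 with DMSO and 100% = DMSO without agonist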
Target sequence (P08912 whole entry, looked up): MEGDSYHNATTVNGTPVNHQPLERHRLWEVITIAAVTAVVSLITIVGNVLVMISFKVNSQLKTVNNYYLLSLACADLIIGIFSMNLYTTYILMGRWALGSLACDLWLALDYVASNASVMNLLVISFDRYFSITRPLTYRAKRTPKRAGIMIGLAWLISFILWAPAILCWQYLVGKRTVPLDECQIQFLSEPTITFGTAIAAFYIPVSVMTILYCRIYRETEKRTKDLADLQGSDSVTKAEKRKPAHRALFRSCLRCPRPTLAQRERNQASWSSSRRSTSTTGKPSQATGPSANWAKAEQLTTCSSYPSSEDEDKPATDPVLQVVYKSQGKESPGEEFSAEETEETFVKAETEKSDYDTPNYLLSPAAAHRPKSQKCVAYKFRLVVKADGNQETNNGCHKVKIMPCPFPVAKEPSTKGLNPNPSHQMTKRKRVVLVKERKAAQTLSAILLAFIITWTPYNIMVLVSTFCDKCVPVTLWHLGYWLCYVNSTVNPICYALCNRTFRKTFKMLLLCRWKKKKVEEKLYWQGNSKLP
CHRM4 PAM: human M4 muscarinic receptor positive allosteric modulators, primary screen, CHO-K1 cells, Fluo-8 calcium fluorescence; Muscarinic acetylcholine receptor M4 (Homo sapiens), P08173; 0.4% of 360,000 active; CHO-K1 hM4/Gqi5, ACh EC20; 0% = ACh EC20, 100% = maximal ACh; AID 624126, 2012; activation, % at 3 µM;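 active means activation above its plate's cutoff, the mean activation of sample wells plus 3 SD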
CHRM5 PAM: human M5 muscarinic receptor positive allosteric modulators, primary screen, CHO-K1 cells, Fluo-8 calcium fluorescence; activation, % at 3 µM; Muscarinic acetylcholine receptor M5 (Homo sapiens), P08912; CHO-K1 hM5, ACh EC20 PAM; 0% = ACh EC20, 100% = ACh EC100; 0.3% of 360,000 active;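 active means activation above the run cutoff, the mean activation of all test compounds plus 3 SD, cut at about 18% in these data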
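system = human M5 receptor in CHO-K1 cells | compound = one concentration, 3 µM final (nominal) | schedule = Post-acetylcholine fluorescence recording 140 s | signal = Fluo-8 calcium dye fluorescence, kinetic read | benchmarks = low control EC20 acetylcholine (0%), high control EC100 acetylcholine (100%) | repeats = singlicate, one well per test compound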
M4 antag: human M4 muscarinic receptor antagonists, primary screen, CHO cells, Fluo-8 calcium fluorescence. Muscarinic acetylcholine receptor M4 (Homo sapiens), P08173. CHO-hM4 cells, ACh EC80. inhibition, % at 3 µM. 0.73% of 360,000 active. AID 624125, 2012;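 active means inhibition above its plate's cutoff, the mean inhibition of sample wells plus 3 SD, cut at about 27% in these data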;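 further: 0% = acetylcholine EC80 with DMSO and 100% = DMSO without agonist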
M4 ag: human M4 muscarinic receptor agonists, primary screen, CHO-K1 cells, Fluo-8 calcium fluorescence. Muscarinic acetylcholine receptor M4 (Homo sapiens), P08173. CHO-K1 hM4/Gqi5; vehicle 0%, full acetylcholine response 100%. activation, % at 3 µM. 0.14% of 360,000 active. AID 624127, 2012;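 active means activation above the run mean over all test wells plus 3 SD, cut at about 32% in these data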;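 further: peak over basal fluorescence ratio per well then scaled between controls; 0% = DMSO wells and 100% = acetylcholine at EC100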
M5 ag: human M5 muscarinic receptor agonists, primary screen, CHO-K1 cells, Fluo-8 calcium fluorescence. Muscarinic acetylcholine receptor M5 (Homo sapiens), P08912. CHO-K1 hM5 cells; 0% DMSO wells, 100% maximal acetylcholine response. activation, % at 3 µM. 0.19% of 360,000 active. AID 624037, 2012;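 active means activation above the run's mean over test compounds plus 3 SD, cut at about 23% in these data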;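 further: signal is peak over basal fluorescence ratio across the kinetic read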
Active calls of the source: *; ! = not confirmed by another sample.

SMILES	M5 antag	CHRM4 PAM	CHRM5 PAM	M4 antag	M4 ag	M5 ag
O=S1(=O)CC(O)C(Nc2ccc(Cl)cc2)C1 (stereo not given)	-7	2	-3	1	1	1
Nc1ccc2nc3c(=O)n(C4CCCCC4)c(=O)[nH]c3nc2c1	35*	-42	-40	21	70*	133*
CCC1Oc2ccc(C)cc2N(CC(=O)NCCCN2CCOCC2)C1=O (stereo not given)	1	1	-2	2	2	-3
CCN(CC)CCC#CC(O)(c1ccccc1)c1ccccc1	99*	-18	-18	84*	0	-8
Cc1ccc(S(=O)(=O)c2cccc(S(=O)(=O)N3CCCC3)c2)cc1S(=O)(=O)N1CCCC1	17	-33	-16	81*	9	-5
Cc1sc2ncnc(NCC(O)c3ccccc3)c2c1C (stereo not given)	12	-5	-12	7	18	8
Cc1cc2nc3c(=O)n(CCc4ccccc4)c(=O)[nH]c3nc2cc1N	6	-2	-7	0	9	32*
COc1ccccc1CNc1nc(NCc2ccccc2SC)c2sccc2n1	30*	-9	-14	32*	13	2
Cc1ccc(CN2CC(N3CCCC3)CS2(=O)=O)cc1 (stereo not given)	4	2	-3	-5	-1	0
Cc1ccc(-c2ccc(=O)n(CC(=O)NCCN(CC(C)C)CC(C)C)n2)cc1	13	-3	24*	-6	0	4
O=[N+]([O-])c1ccc(CN2CCN(c3ccc(Cl)cc3)CC2)o1	0	-5	7	7	0	-2
O=C(CN1C(=O)NC2(CCCC2)C1=O)Nc1ccc(F)cc1	3	38*	-4	42*	1	0
C/C(CC(=O)NCc1ccccc1)=N\NC(=O)c1cnccn1	-10	31*	5	7	2	-1
c1ccc(Nc2nc(N3CCNCC3)nc(N3CCOCC3)n2)cc1	5	5	-6	-9	1	-1
CC(C)C12CN3CC(C(C)C)(CN(C1)C3c1ccccc1)C2O (stereo not given)	1	32*	-2	0	1	6
COc1ccc(CCNC(=O)CSc2nnnn2-c2ccccc2)cc1	33*	-4	43*	-8	2	-3
C[C@@H]1CC[C@]2(O[C@H](CCO)C[C@@H](O)[C@@H]2O)O1	-2	14	25*	-2	-1	4
Cc1ncsc1CCOC(=O)c1ccc(Cl)cc1	-15	24*	9	-9	2	-4
CC(C)C(C(=O)Nc1ccccc1F)N1C(=O)c2ccccc2C1=O (stereo not given)	-9	4	20*	1	0	8
COc1ccc([C@H]2N[C@]3(CCCN(CC4CCCCC4)C3=O)[C@H]3C(=O)N(Cc4ccccc4)C(=O)[C@@H]23)cc1	0	-1	-2	-5	2	1
Cc1cc(C)c2nc(N(CCCN(C)C)C(=O)c3ccc4c(c3)OCCO4)sc2c1	10	29*	-23	19	15	-8
CCc1ccccc1NC(=O)CN1CCN(C(=O)CN2C(=O)NC3(CCCCC3C)C2=O)CC1 (stereo not given)	4	-2	-3	1	0	0
O=C(COC(=O)/C=C/c1ccc(Cl)cc1Cl)NCCC1=CCCCC1	24	11	27*	28*	1	6
O=C(NCC(c1cccs1)N1CCOCC1)c1ccccc1NS(=O)(=O)c1ccc(Cl)c([N+](=O)[O-])c1 (stereo not given)	43*	-18	-18	14	19	7
Cc1ccc2c(c1)[C@H]1[C@H](CO2)[C@H](c2ccccc2)[C@]2(C)C(=O)Nc3ccc(Cl)cc3C(=O)N12	13	-8	-32	17	1	-3
SMILES	M5 antag	CHRM4 PAM	CHRM5 PAM	M4 antag	M4 ag	M5 ag
CC1CCC(C(C)C)C(OC(=O)C[n+]2cccc(C(N)=O)c2)C1 (stereo not given)	4	11	-8	-11	0	-13
Nc1nc(-c2ccccn2)nc(N)c1Cc1ccccc1F	-8	6	4	22	2	5
Cc1ccc2c(c1)C(c1ccc(F)cc1)N(C(=O)c1ccccc1Br)CC(=O)N2 (stereo not given)	2	-18	-3	66*	14	1
CC1CN(S(=O)(=O)c2cccc(C(=O)N=c3sccn3C)c2)CC(C)O1 (stereo not given)	-2	3	-1	-20	4	6
CCCCCCCCCCCCCCCC[n+]1ccc(/C=N/O)cc1	28*	-13	-17	14	1	-7
Cc1c(C(=O)NCCC2=CCCCC2)oc2ccc(S(=O)(=O)N3CCOCC3)cc12	28*	-14	-23	14	16	3
COc1ccc(OCCNC(=O)C2(C)CCN2Cc2ccc3ccccc3c2)cc1 (stereo not given)	14	-13	-19	29*	10	0
CCn1c(CNC(=O)COc2ccc(C(C)C)cc2)nnc1SCC(=O)Nc1ccccc1C(C)C	28*	-13	-9	2	9	4
CCCCCC(=O)Nc1cccc(C2=NOC3(C2)C[C@H](C(N)=O)N(C(=O)c2ccccc2)C3)c1 (stereo not given in full)	3	13	19*	5	2	3
CCN(CC)c1ncnc2c1ncn2Cc1c(Cl)cccc1Cl	-9	22*	0	-9	1	-3
CC(C)Nc1ccc(C(CC(N)=O)NC(=O)c2ccccc2)cc1[N+](=O)[O-] (stereo not given)	-5	-4	1	4	1	2
CCCCCCC1NC(C(=O)O)CS1 (stereo not given)	-4	18*	6	-5	0	-9
COc1ccccc1-c1nc(C#N)c(NCCCn2ccnc2)o1	5	1	5	-8	1	-1
COc1ccc(S(=O)(=O)N2CCCCCC2)cc1C(=O)NCc1ccco1	9	-2	-3	-9	3	0
CSc1nc(N)nc(SCC(=O)Nc2cccc(F)c2)c1C#N	42*	-4	-19	15	22	7
Cc1cc(C(=O)N/N=C2/CC(C)CC(C)(C)C2)c(C)o1 (stereo not given)	-9	26*	-4	-4	0	-1
